A short description of series [1]: Cell viability in mouse Neuro 2a cells at 750 uM after 48 hrs by MTT assay relative to control. Format: cell-based, N2a. Particulars: read-out: Activity. In short, it runs like this: (§1)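 Cells grown 24 h, then exposed to 750 µM compound for 48 h. Viability read by MTT assay and given as % of untreated control. Duplicate experiments.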
(In general: Tetrazolium dyes change colour on reduction, which living cells bring about.)

A short description of series [2]: Cell viability in HEK293 cells at 750 uM after 48 hrs by MTT assay relative to control. Format: cell-based. To be noted: human, read-out: Activity. In short, it runs like this:
as §1

Series [3] in a line: Cell viability in mouse AB1 cells at 750 uM after 48 hrs by MTT assay relative to control. Format: cell-based. Particulars: read-out: Activity. In short, it runs like this:
as §1

The nature of series [4]: Cytotoxicity against mouse Neuro 2a cells. It counts as cell-based. To be noted: n2a.
A short description of series [5]: Increase in NAD+ concentration in mouse Neuro 2a cells at 750 uM after 24 hrs by isotope-dilution technique. Format: functional, N2a.
The subject of series [6] is HEK293. In words: Cytotoxicity against HEK293 cells. To be noted: human. Format: cell-based.
A short description of series [7]: Increase in NAD+ concentration in mouse AB1 cells at 750 uM after 24 hrs by isotope-dilution technique. Format: functional.
Series [8] has as its system HEK293. In words: Increase in NAD+ concentration in HEK293 cells at 750 uM after 24 hrs by isotope-dilution technique. Format: functional, Homo sapiens.
Series [9] is described as follows: Cytotoxicity against mouse AB1 cells. It counts as cell-based.
The subject of series [10] is HEK293. Nature of the series: Increase in NAD+ concentration in HEK293 cells at 670 uM after 24 hrs by isotope-dilution technique relative to control. Format: functional, Homo sapiens. In short, it runs like this: (§2)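 Cells exposed to 670 µM compound for 24 h. NAD+ was then quantified by an MS-based isotope-dilution method using an 18O standard and expressed relative to untreated controls. All cell experiments were run in duplicate.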

Series [11] is described as follows: Increase in NAD+ concentration in mouse Neuro 2a cells at 670 uM after 24 hrs by isotope-dilution technique relative to control. Format: functional, N2a. The procedure, abridged: as §2
The nature of series [12]: Increase in NAD+ concentration in mouse AB1 cells at 670 uM after 24 hrs by isotope-dilution technique relative to control. It counts as functional. In short, it runs like this: as §2

The results in this text go back to ChEMBL document CHEMBL1138359, “Syntheses of nicotinamide riboside and derivatives: effective agents for increasing nicotinamide adenine dinucleotide concentrations in mammalian cells” (J Med Chem, 2007).

Take `CN(C)C(=O)c1ccc[n+]([C@@H]2O[C@H](CO)[C@@H](O)[C@H]2O)c1`: the viability at 48 h, 750 µM worked out at 35% in [1], 78% in series [2] and 132% in series [3].
For `CNC(=O)c1ccc[n+]([C@@H]2O[C@H](CO)[C@@H](O)[C@H]2O)c1`, in that order: 76%, 72% and 79%.
As for `O=C(NCCO)c1ccc[n+]([C@@H]2O[C@H](CO)[C@@H](O)[C@H]2O)c1`, the viability at 48 h, 750 µM turned out to be 51% in [1], 77% in series [2] and 101% in [3].
In the case of `CCOC(=O)c1ccc[n+]([C@@H]2O[C@H](COC(C)=O)[C@@H](OC(C)=O)[C@H]2OC(C)=O)c1`, the Activity entry in series [4] is on record as “Non-toxic”; in [5], 260%; with HEK293 [6], “Non-toxic”; in [7] it was 130%; in the series on HEK293 [8], 160%; in series [9] it was “Non-toxic”.
For the compound `COC(=O)c1ccc[n+]([C@@H]2O[C@H](CO)[C@@H](O)[C@H]2O)c1`, the viability at 48 h, 750 µM in series [1] turned out to be 76%; in series [2], 94%; in [3], 125%.
On the same counts, the results for `CCNC(=O)c1ccc[n+]([C@@H]2O[C@H](CO)[C@@H](O)[C@H]2O)c1` are 38%, 48% and 57%.
Turning to `NC(=O)c1ccc[n+]([C@@H]2O[C@H](CO)[C@@H](O)[C@H]2O)c1` [NICOTINAMIDE RIBOSIDE], the viability at 48 h, 750 µM in [1] was determined as 107%; in series [2], 111%; in series [3] it was 123%.
For `C=CCNC(=O)c1ccc[n+]([C@@H]2O[C@H](CO)[C@@H](O)[C@H]2O)c1`, in that order: 80%, 78% and 57%.
For `CCOC(=O)c1ccc[n+]([C@@H]2O[C@H](CO)[C@@H](O)[C@H]2O)c1`, in that order: 169%, 92% and 103%.
Take `O=C(O)c1ccc[n+]([C@@H]2O[C@H](CO)[C@@H](O)[C@H]2O)c1`: the figures for the viability at 48 h, 750 µM in [1], in series [2] and in [3] were 125%, 92% and 111%, respectively. Also, the values for the Activity (with HEK293 [10]; in series [11]; in series [12]) were 1.9%, 1.7% and 1.5%, respectively.
